# Calls of active or inactive are those of the source. The calls are words filed in the database; no cut-off is given here.
# How the values were obtained:
# MONO-MAC-6 [1] = assay: Downregulation of TNFalpha mRNA expression level in human MONO-MAC-6 cells at 5 uM incubated for 30 mins measured after 4 hrs by qRT-PCR method relative to control; type: functional
# MONO-MAC-6 [2] = assay: Upregulation of CCL4 mRNA expression level in LPS-stimulated human MONO-MAC-6 cells at 5 uM preincubated for 30 mins followed by LPS stimulation measured after 6 hrs by oligonucleotide array hybridization assay (reference value: 6.37); type: functional
# MONO-MAC-6 [3] = assay: Downregulation of TNFalpha mRNA expression level in human MONO-MAC-6 cells at 5 uM incubated for 30 mins measured after 2 hrs by qRT-PCR method relative to control; type: functional
# MONO-MAC-6 [4] = assay: Upregulation of CXCL10 mRNA expression level in LPS-stimulated human MONO-MAC-6 cells at 5 uM preincubated for 30 mins followed by LPS stimulation measured after 4 hrs by oligonucleotide array hybridization assay (reference value: 3.07); type: functional
# MONO-MAC-6 [5] = assay: Upregulation of CXCL10 mRNA expression level in LPS-stimulated human MONO-MAC-6 cells at 5 uM preincubated for 30 mins followed by LPS stimulation measured after 1 hr by oligonucleotide array hybridization assay (reference value: 1.18); type: functional
# MONO-MAC-6 [6] = assay: Downregulation of ICAM1 mRNA expression level in LPS-stimulated human MONO-MAC-6 cells at 5 uM preincubated for 30 mins followed by LPS stimulation measured after 2 hrs by oligonucleotide array hybridization assay (reference value: 1.94); type: functional
# How it was run: (§1)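 Total RNA was isolated, transcribed and labeled with DY-647 dye, then co-hybridized with DY-548-labeled cDNA from untreated cells on an inflammation oligonucleotide chip (780 gene probes). Differential expression >1.5 was taken as significant.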
# MONO-MAC-6 [7] = assay: Downregulation of CCL20 mRNA expression level in LPS-stimulated human MONO-MAC-6 cells at 5 uM preincubated for 30 mins followed by LPS stimulation measured after 6 hrs by oligonucleotide array hybridization assay (reference value: 5.78); type: functional; how it was run: as §1
# MONO-MAC-6 [8] = assay: Downregulation of CXCL3 mRNA expression level in human MONO-MAC-6 cells at 5 uM incubated for 30 mins measured after 6 hrs by oligonucleotide array hybridization assay relative to control; type: functional; how it was run: as §1
# MONO-MAC-6 [9] = assay: Upregulation of IL23A mRNA expression level in LPS-stimulated human MONO-MAC-6 cells at 5 uM preincubated for 30 mins followed by LPS stimulation measured after 2 hrs by qRT-PCR method (reference value: 1.39); type: functional
# [10] = target: T1, Sphingomyelin phosphodiesterase (Homo sapiens) (UniProt P17405); assay: Inhibition of TNFalpha-stimulated acid sphingomyelinase in human PBMC lysates at 2 to 50 uM preincubated for 30 mins followed by TNFalpha stimulation measured after 4 hrs by YO-PRO-1/Hoechst 33342 staining based assay
# T1 sequence (whole entry): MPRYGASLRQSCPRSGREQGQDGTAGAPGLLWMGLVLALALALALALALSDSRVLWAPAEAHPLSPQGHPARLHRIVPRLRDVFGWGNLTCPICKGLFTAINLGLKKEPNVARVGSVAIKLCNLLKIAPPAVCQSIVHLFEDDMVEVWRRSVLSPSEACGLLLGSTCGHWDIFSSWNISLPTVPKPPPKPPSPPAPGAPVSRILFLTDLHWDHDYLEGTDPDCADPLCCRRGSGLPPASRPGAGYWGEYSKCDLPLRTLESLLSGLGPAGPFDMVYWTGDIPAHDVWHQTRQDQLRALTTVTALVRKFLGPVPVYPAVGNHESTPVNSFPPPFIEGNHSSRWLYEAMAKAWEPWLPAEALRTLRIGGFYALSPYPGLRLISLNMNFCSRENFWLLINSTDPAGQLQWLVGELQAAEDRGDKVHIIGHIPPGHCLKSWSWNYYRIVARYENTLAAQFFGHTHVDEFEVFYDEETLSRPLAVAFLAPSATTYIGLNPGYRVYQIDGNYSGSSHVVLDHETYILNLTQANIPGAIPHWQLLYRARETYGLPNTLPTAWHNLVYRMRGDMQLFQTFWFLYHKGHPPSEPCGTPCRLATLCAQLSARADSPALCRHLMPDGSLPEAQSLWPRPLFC
# [11] = target: T2, Acid ceramidase (Homo sapiens) (UniProt Q13510); assay: Inhibition of TNFalpha-stimulated acid ceramidase in human PBMC assessed as ratio of C16-ceramide/lipid phosphate level at 10 uM preincubated for 30 mins followed by TNFalpha stimulation measured after 4 hrs by HPLC method (reference value: 0.49); type: cell-based
# T2 sequence (whole entry): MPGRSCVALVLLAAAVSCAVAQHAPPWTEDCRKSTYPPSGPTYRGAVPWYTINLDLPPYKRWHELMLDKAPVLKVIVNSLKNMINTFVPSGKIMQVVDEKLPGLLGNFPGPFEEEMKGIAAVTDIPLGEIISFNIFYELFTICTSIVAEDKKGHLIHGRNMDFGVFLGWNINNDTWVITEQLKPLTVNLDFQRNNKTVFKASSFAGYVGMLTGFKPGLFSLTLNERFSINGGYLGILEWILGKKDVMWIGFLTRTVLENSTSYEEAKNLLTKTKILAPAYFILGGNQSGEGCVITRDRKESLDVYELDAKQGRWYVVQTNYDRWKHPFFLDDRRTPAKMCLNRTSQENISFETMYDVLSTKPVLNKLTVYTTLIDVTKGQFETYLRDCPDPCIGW
# How it was run: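 Human macrophages from primary culture were preincubated 30 min with 10 µM compound. They were then stimulated 4 h with mmLDL (54 µg/mL), TNFalpha (3 ng/mL) or exogenous C6-ceramide (10 µM), or left unstimulated. Individual ceramide species (C16 and C24:1) were quantified in the cell lipid extracts.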
# MONO-MAC-6 [12] = assay: Upregulation of PTGS2 mRNA expression level in LPS-stimulated human MONO-MAC-6 cells at 5 uM preincubated for 30 mins followed by LPS stimulation measured after 4 hrs by oligonucleotide array hybridization assay (reference value: 5.29); type: functional
# MONO-MAC-6 [13] = assay: Upregulation of IFNA13 mRNA expression level in LPS-stimulated human MONO-MAC-6 cells preincubated for 30 mins followed by LPS stimulation measured after 1 hr by qRT-PCR analysis relative to control; type: functional
# MONO-MAC-6 [14] = assay: Downregulation of CXCL2 mRNA expression level in human MONO-MAC-6 cells at 5 uM incubated for 30 mins measured after 6 hrs by oligonucleotide array hybridization assay relative to control; type: functional; how it was run: as §1
# MONO-MAC-6 [15] = assay: Downregulation of CCL20 mRNA expression level in human MONO-MAC-6 cells at 5 uM incubated for 30 mins measured after 1 hr by oligonucleotide array hybridization assay relative to control; type: functional; how it was run: as §1
# PBMC = assay: Inhibition of TNFalpha-stimulated apoptosis in human PBMC assessed as apoptotic cells at 2 uM preincubated for 30 mins followed by TNFalpha stimulation measured after 4 hrs by YO-PRO-1/Hoechst 33342 staining based assay relative to control; type: functional; parameters: scale not given: the % may be the effect or the level left
# How it was run: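 PBMC pre-incubated 30 min with 2 μM compound, then stimulated with mmLDL (27 μg/mL; line 5) or TNFalpha (3 ng/mL; line 1) for 4 h. Apoptotic cells stained with YO-PRO-1 and all cells with Hoechst 33342. Each plate had control, stimulus, compound alone and compound plus stimulus; n = 3. Values are on a 0% (untreated control, corrected for spontaneous apoptosis) to 100% (stimulus alone) scale; means ± SE.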
structure (smiles),measurement,setting,value
COc1ccc(CCN(C)CCCn2c3ccccc3c3ccccc32)cc1,fold change (FC),MONO-MAC-6 [1],2.86
same,fold change (FC),MONO-MAC-6 [2],1.16
same,fold change (FC),MONO-MAC-6 [3],3.78
same,fold change (FC),MONO-MAC-6 [4],1.01
same,fold change (FC),MONO-MAC-6 [5],1.69
same,fold change (FC),MONO-MAC-6 [6],1.14
same,fold change (FC),MONO-MAC-6 [7],1.07
same,fold change (FC),MONO-MAC-6 [8],4.67
same,fold change (FC),MONO-MAC-6 [9],1.87
same,inhibition,[10],Active
same,Ratio,[11],0.16
same,fold change (FC),MONO-MAC-6 [12],4.07
same,fold change (FC),MONO-MAC-6 [13],41.95
same,fold change (FC),MONO-MAC-6 [14],5.44
same,fold change (FC),MONO-MAC-6 [15],1.09
same,Activity,PBMC,19%
